Results pooled from the literature.
Compare with care: the assays were run in different laboratories.
HRH1: Histamine H1 receptor (HRH1, Homo sapiens, UniProt P35367)
Adora1: Adenosine receptor A1 (Adora1, Rattus norvegicus, UniProt P25099)

target | test | setting | Ki [nM] | SMILES
HRH1 | ligand displacement, radioligand | cell membranes | 791 | CN(C)c1ccc(/C=C2\CCc3cc(OCCCN4CCCCC4)ccc3C2=O)cc1
Carbonic anhydrase 9 (CA9, Homo sapiens, UniProt Q16790) | enzyme activity, inhibitor | – | 288 | CN1CCN(c2ccc(-c3ccnn3-c3ccc(S(N)(=O)=O)cc3)cc2)CC1
Induced myeloid leukemia cell differentiation protein Mcl-1 (MCL1, Homo sapiens, UniProt Q07820) | ligand displacement, FP | – | 3.4 | CC[C@H](C)[C@H](NC(=O)[C@H](CCC(=O)O)NC(=O)[C@H](CC(=O)O)NC(=O)CNC(=O)[C@H](CC(C)C)NC(=O)[C@H](CCCNC(=N)N)NC(=O)[C@H](CCC(N)=O)NC(=O)[C@H](CC(C)C)NC(=O)[C@H](CO)NC(=O)[C@H](CCC(N)=O)NC(=O)[C@@H](NC(=O)[C@H](CC(C)C)NC(=O)[C@H](Cc1c[nH]c2ccccc12)NC(=O)[C@@H](NC(=O)[C@H](CCC(=O)O)NC(=O)[C@@H]1CCCN1C(=O)[C@H](CCCNC(=N)N)NC(C)=O)[C@@H](C)CC)[C@@H](C)O)C(=O)N[C@@H](CC(N)=O)C(=O)N[C@@H](C)C(=O)N[C@@H](Cc1ccc(O)cc1)C(=O)N[C@@H](Cc1ccc(O)cc1)C(=O)N[C@@H](C)C(=O)N[C@@H](CCCNC(=N)N)C(N)=O
Tyrosine-protein phosphatase non-receptor type 2 (PTPN2, Homo sapiens, UniProt P17706) | enzyme activity, inhibitor | – | 6000 | CC(C)[C@@H](CC[C@@H](C)[C@H]1CC[C@H]2[C@@H]3[C@H](O)C[C@H]4C[C@@H](NCCCNCCCCNCCCN)CC[C@]4(C)[C@H]3CC[C@]12C)OS(=O)(=O)O
NAD-dependent protein deacylase sirtuin-5, mitochondrial (SIRT5, Homo sapiens, UniProt Q9NXA8) | enzyme activity, inhibitor | – | 3200 | O=C(CCNC(=S)NCCCC[C@H](NS(=O)(=O)c1cccc(F)c1)C(=O)N[C@@H](Cc1c[nH]c2ccccc12)C(=O)NC1CCC1)NO
Proton-coupled folate transporter (Homo sapiens, UniProt Q96NT5) | transporter uptake, inhibitor, radiometric | pH 5.5 | 380 | Nc1nc2c(c(=O)[nH]1)N(C=O)[C@H](CNc1ccc(C(=O)N[C@@H](CCC(=O)O)C(=O)O)cc1)CN2
Adora1 | ligand displacement, radioligand | cell membranes | 4320 | CCCCN1CCCn2c1nc1c2c(=O)n(C)c(=O)n1C
Cathepsin L2 (CTSV, Homo sapiens, UniProt O60911) | enzyme activity, inhibitor, fluorescence | with preincubation | 0.25 | CC[C@H](NC(=O)[C@H](CS(=O)(=O)CC1CC1)N[C@@H](c1ccc(F)cc1)C(F)(F)F)C(=O)C(=O)NC1CC1
Adora1 | ligand displacement, radioligand | cell membranes | ≥ 25000 | CCN1CCCn2c1nc1c2c(=O)n(C)c(=O)n1C
HRH1 | cell-free assay, radioligand | – | 0.501 | CN1CCC(C2c3ccccc3C=Cc3ccccc32)CC1
Adora1 | ligand displacement, radioligand | cell membranes | 3160 | CCCCCN1CCCn2c1nc1c2c(=O)n(C)c(=O)n1C
HRH1 | ligand displacement, radioligand | cell membranes | 1970 | CN(C)c1ccc(/C=C/C=C2\CCc3ccc(OCCCN4CCCCC4)cc3C2=O)cc1
Beta-1 adrenergic receptor (ADRB1, Homo sapiens, UniProt P08588) | cell-free assay, radioligand | – | > 10000 | CCCCN1CCC(COC(=O)c2ccc(N)c(OCF)c2)CC1
